The source of these data is ChEMBL document CHEMBL1128513, “(Aryloxy)methylsilane derivatives as new cholesterol biosynthesis inhibitors: synthesis and hypocholesterolemic activity of a new class of squalene epoxidase inhibitors” (J Med Chem, 1995).

Structures are written as SMILES. Bounds are passed on as bounds.

Assay [1] is described as follows: In vitro ability to inhibit cholesterol biosynthesis in HepG2 cells in culture from [14C]acetate. In kind it is functional, cell-based.
Assay [2] in a line: In vivo ability to inhibit cholesterol biosynthesis from [14C]acetate after a single oral administration in female rats. Type of assay: functional. Particulars: Rattus norvegicus. The method, boiled down: (§1)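 Female SD rats (60–80 g) kept 11 days on a reversed light cycle with free access to food and water. Single oral dose at 9:00 a.m., suspended in water with 2% DMSO and 5% Tween 80 (1 mL/100 g). [14C]acetate given i.p. at 80 μCi/kg 1 h later. Liver taken after a further 1 h, saponified, and [14C]cholesterol analysed by TLC against controls. Mean ED50 from at least two experiments.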

Assay [3] is described as follows: In vitro ability to inhibit cholesterol biosynthesis in HepG2 cells in culture from [14C]mevalonate. Type of assay: functional, cell-based. The procedure, abridged:
(§2)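 Hep-G2 cells grown in DMEM with 10% fetal calf serum to subconfluence, then 48 h in DMEM plus 2% Ultroser G. Pretreated 1 h with compound or vehicle (DMSO 0.1%), then [14C]mevalonate (1 μCi/mL) for 4 h. Cells lysed in KOH and saponified in ethanolic KOH at 75 °C for 1 h. Nonsaponifiable lipids separated by TLC. IC50 derived from % [14C]cholesterol versus control cells.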

Assay [4] deals with HepG2. Nature of the assay: In vitro ability to inhibit cholesterol biosynthesis in HepG2 cells in culture from [14C]acetate. Particulars: Homo sapiens. In kind it is functional, cell-based.
The subject of assay [5] is HepG2. Put plainly: In vitro ability to inhibit cholesterol biosynthesis in HepG2 cells in culture from [14C]mevalonate. Particulars: Homo sapiens. Type of assay: functional, cell-based. The procedure, abridged: as §2
For assay [6], the system named is Rattus norvegicus. Nature of the assay: In vivo ability to inhibit cholesterol biosynthesis from [14C]acetate after a single oral administration in female rats. Type of assay: functional. The procedure, abridged: as §1

For orientation: IC50 means the concentration at which inhibition is half-maximal. A low value points to greater potency in that assay. Broadly, the ED50 is the dose at which the effect has come halfway, by size or by number of responders. A higher ED50 goes with a need for a large dose. For `CCN(C/C=C/C#CC(C)(C)C)Cc1cccc(OC[Si](C)(C)c2ccccc2C#N)c1`, the IC50 in assay [1] and in assay [3] was 80 nM each time. This compound had an ED50 in assay [2] of 7 mg/kg.
For the compound `CCN(CC#CC#CC(C)(C)OC)Cc1cccc(OC[Si](C)(C)c2ccccc2C)c1`, the values for the IC50 in assay [4] and in assay [3] were 120 nM and 290 nM, respectively. In assay [2], this compound yielded an ED50 of 1.8 mg/kg.
As for `C=Cc1ccc([Si](C)(C)COc2cccc(CN(CC)C/C=C/C#CC(C)(C)C)c2)cc1`, the ED50 in assay [2] was > 40 mg/kg. Also, inhibition in assay [3] was half-maximal at 1320 nM (IC50).
Turning to `CCN(C/C=C/C#CC(C)(C)C)Cc1cccc(OC[Si](C)(C)c2cccc(C)c2)c1`, the IC50 in assay [3] was > 10000 nM.
Regarding `CCN(C/C=C/C#CC(C)(C)C)Cc1cccc(OC[Si](C)(C)c2ccc(S)cc2)c1`, the IC50 in assay [3] was 10000 nM. This lies in the double-digit micromolar range.
Turning to `CCN(C/C=C/C#CC(C)(C)C)Cc1cccc(OC[Si](C)(C)Cc2ccccc2)c1`, the ED50 in assay [2] is > 40 mg/kg. The IC50 in assay [3] is > 10000 nM.
Take `CCN(C/C=C/C#CC(C)(C)C)Cc1cccc(OC[Si](C)(C)c2ccccc2C)c1`: the IC50 in assay [4] worked out at 150 nM; in assay [3], 120 nM. In addition, the 50% effect level in assay [2] (ED50) was put at a dose of 3.8 mg/kg.
`CCN(C/C=C/C#CC(C)(C)C)Cc1cccc(OC[Si](C)(C)c2ccc(C(N)=O)cc2)c1` had an IC50 in assay [3] of 1000 nM.
Regarding `CCN(C/C=C/C#CC(C)(C)C)Cc1cccc(OC[Si](C)(C)c2ccc(SC)cc2)c1`, in assay [3], the IC50 is > 10000 nM.
On to `CCN(C/C=C/C#CC(C)(C)C)Cc1cccc(OC[Si](C)(C)CCc2ccccc2)c1`, for which, in assay [3], the IC50 is > 10000 nM.
Same read-out and setting: to `CCN(C/C=C/C#CC(C)(C)C)Cc1cccc(OC[Si](C)(C)c2ccc(C)cc2)c1` belongs 5000 nM; to `CCN(C/C=C/C#CC(C)(C)C)Cc1cccc(OC[Si](C)(C)c2ccc(OC)cc2)c1`, > 10000 nM.
`CCN(C/C=C/C#CC(C)(C)C)Cc1cccc(OC[Si](C)(C)c2ccccc2OC)c1`: the ED50 in assay [2] is > 40 mg/kg. The compound also had an IC50 in assay [3] of 5000 nM.
For `CCN(C/C=C/C#CC(C)(C)C)Cc1cccc(OC[Si](C)(C)c2ccc(C#N)cc2)c1`, the values for the IC50 in assay [4] and in assay [3] were 70 nM and 60 nM, respectively. The ED50 in assay [2] was > 40 mg/kg.
On to `CCN(C/C=C/C#CC(C)(C)C)Cc1cccc(OCc2cc(-c3ccsc3)cs2)c1`, for which, in assay [5], the IC50 was determined as 20 nM. Further, the ED50 in assay [6] amounted to 2.5 mg/kg.
Turning to `CCN(C/C=C/C#CC(C)(C)C)Cc1cccc(OC[Si](C)(C)c2ccc(Cl)cc2)c1`, in assay [2], the ED50 was > 40 mg/kg. For the same compound, in assay [3], the IC50 was > 10000 nM.
In turn, `CCN(CC#CC#CC(C)(C)C)Cc1cccc(OC[Si](C)(C)c2ccccc2C)c1` had a 50% effective dose (ED50) in assay [2] of 5 mg/kg. The compound further gave an IC50 in assay [3] of 780 nM.
In the case of `CCN(C/C=C/C#CC(C)(C)C)Cc1cccc(OC[Si](C)(C)c2ccc(C=O)cc2)c1`, the values for the IC50 in assay [1] and in assay [3] were 150 nM and 140 nM, respectively. Also, it took a dose of 20 mg/kg to reach the 50% effect level in assay [2] (ED50).
In the case of `CCN(C/C=C/C#CC(C)(C)C)Cc1cccc(OC[Si](C)(C)c2ccc(F)cc2)c1`, the ED50 in assay [2] is > 40 mg/kg. For the same compound, the IC50 in assay [3] came out at 5000 nM.
The like results for `CCN(C/C=C/C#CC(C)(C)C)Cc1cccc(OC[Si](C)(C)c2ccccc2C(F)(F)F)c1` were, in that order, 20 mg/kg and 1480 nM.
The corresponding values for `CCN(C/C=C/C#CC(C)(C)C)Cc1cccc(OC[Si](C)(C)c2ccc(Br)cc2)c1` are > 40 mg/kg and > 10000 nM.
Regarding `CCN(C/C=C/C#CC(C)(C)C)Cc1cccc(OC[Si](C)(C)c2ccccc2)c1`, the IC50 is 800 nM in assay [1] and 500 nM in assay [3]. The same compound gave an ED50 in assay [2] of 20 mg/kg.
For `CC[C@H](C)C(=O)O[C@H]1C[C@H](O)C=C2C=C[C@H](C)[C@H](CC[C@@H](O)C[C@@H](O)CC(=O)O)[C@H]21` [PRAVASTATIN], the IC50 was […] in assay [5] and 430 nM in assay [1]. In assay [6], this compound came in with an ED50 of 0.9 mg/kg.
